# Results gathered from unrelated publications.
Structure (SMILES),target or system,assay,test system,setting,quantity,value
CC(=O)OCCCOc1ccc(C(=O)C(Cl)Cl)cc1[N+](=O)[O-],NCI-H1299,"cell growth or viability, MTT",,2.5 µM,inhibition,60.3%
Cc1ccc(-c2cc(C(F)(F)F)nn2-c2ccc(S(N)(=O)=O)cc2)cc1,RAW264.7,"NO release, inhibitor, Griess",,"10 µM, LPS-stimulated",inhibition,35.2%
CN(Cc1ccc(C(C)(C)C)cc1)Cc1cccc2ccccc12,Trichophyton mentagrophytes,"microbial growth, disc diffusion",ATCC18748,"0.004 µg/mL, 72 h",inhibition zone,34 mm
O=C(c1ccccc1)c1ccc(Oc2ccc(C(=O)C(Cl)Cl)cc2[N+](=O)[O-])cc1,NCI-H1299,"cell growth or viability, MTT",,2.5 µM,inhibition,85.3%
C=CC(=O)NC1CCN(c2ncc3ncnc(Nc4ccc(Oc5ccc6c(c5)ncn6C)c(C)c4)c3n2)CC1,COR-L279,cell growth or viability,,,EC50,7.54 nM
CN(Cc1ccc(C2(C(F)(F)F)CC2)cc1)Cc1cccc2ccccc12,Trichophyton mentagrophytes,"microbial growth, disc diffusion",ATCC18748,"0.512 µg/mL, 72 h",inhibition zone,≥ 55 mm
C#CCOc1ccc(/C=C/c2cc(OC)cc(OC)c2-c2cnnn2C(=O)NCC)cc1,RAW264.7,"NO release, inhibitor, Griess",,"10 µM, LPS-stimulated",inhibition,71.3%
O=C1C(NCCc2ccc(O)cc2)=CC2=NCCc3c[nH]c1c32,Babesia divergens,"parasite growth, SYBR Green",,"60 h, blood stage",IC50,404 nM
COc1cccc2c1C(=O)c1c(O)c3c(c(O)c1C2=O)C[C@@](O)(C(=O)CO)C[C@@H]3O[C@H]1C[C@H](N)[C@H](O)[C@H](C)O1,NCI-H1299,"cell growth or viability, MTT",,2.5 µM,inhibition,95.7%
C#CCOc1ccc(/C=C/c2cc(OC)cc(OC)c2-c2cnnn2C(=O)NCCc2ccccc2)cc1,RAW264.7,"NO release, inhibitor, Griess",,"10 µM, LPS-stimulated",inhibition,50.4%
N#Cc1c(-c2ccc(Cl)cc2Cl)c(C(N)=S)c(N)n(N)c1=O,Enterobacter cloacae,"microbial growth, well diffusion",ATCC23355,500 µg/mL,inhibition zone,18 mm
CC(=O)c1ccc(Oc2ccc(C(=O)C(Cl)Cl)cc2[N+](=O)[O-])cc1,NCI-H1299,"cell growth or viability, MTT",,2.5 µM,inhibition,92.2%
